TAAR1 agonist: human TAAR1 agonism; Q96RJ0; CHO RD-HGA16 TAAR1, Fluo-8 calcium fluorescence; vehicle wells 0%, saturating PEA agonist 100%; activation, % at 3 µM; 360,000 compounds, 0.99% hits; AID 624467;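 active means activation above the mean activation of all test compounds in the run plus 3 SD, cut at about 38% in these data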
Target sequence (Q96RJ0 whole entry, looked up): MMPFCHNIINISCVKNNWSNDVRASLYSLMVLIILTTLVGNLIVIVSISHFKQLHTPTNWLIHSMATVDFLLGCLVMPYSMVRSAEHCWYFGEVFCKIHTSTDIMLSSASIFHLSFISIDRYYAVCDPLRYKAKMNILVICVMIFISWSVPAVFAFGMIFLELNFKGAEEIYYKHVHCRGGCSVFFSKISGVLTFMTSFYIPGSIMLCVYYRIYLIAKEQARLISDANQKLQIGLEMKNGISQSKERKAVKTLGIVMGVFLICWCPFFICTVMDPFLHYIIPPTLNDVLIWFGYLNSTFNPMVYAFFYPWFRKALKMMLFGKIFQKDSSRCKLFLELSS
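System: CHO-derived RD-HGA16 cells with stable Gα16 and human TAAR1 / Times: 17-24 h plating, Fluo-8 75 min 37 °C, 30 min RT / Technique: calcium-sensitive Fluo-8 signal, excitation 470-495, emission 515-575 nm / Measure: % activation relative to PEA EC100 response / Benchmarks: DMSO and PEA EC100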
CHO parental Ca: counter-screen: ATP calcium response change in parental CHO cells | parental CHO-K1, ATP-induced calcium, Fluo-8 fluorescence | 330,000 compounds, 0.63% hits | inhibition, % at 5.6 µM;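 active means inhibition above that plate's mean sample inhibition plus 3 SD, cut at about 26% in these data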
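Measured by: calcium-sensitive Fluo-8 fluorescence / Test system: CHO parental line / Controls: ATP-challenged DMSO wells low, unchallenged DMSO wells high / Measure: % inhibition / Compound: single nominal dose of 5.6 µM per compound / Replicates: single well per compound, no replicates / Reagent: ATP as calcium-mobilizing challenge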
OX1R antag-1: antagonists of human orexin 1 receptor (OX1R) | OX1R-expressing cells, FRET antagonist read-out | inhibition, % at 6.6 µM | 330,000 compounds, 1.8% hits; in the data active means inhibition mostly above about 38%, no sharp cut-off; inactive means mostly below about 40%
GPR7 antagonist: antagonists of human GPR7 (neuropeptides B/W receptor 1); 290,000 compounds, 1.1% hits; AID 1861; inhibition, % at 4.4 µM; GPR7-expressing cells, fluorescence antagonist assay; in the data active means inhibition above about 16%, passing the limit was not always enough;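 further: cells stimulated with the agonist NPW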
Target sequence (P48145 whole entry, looked up): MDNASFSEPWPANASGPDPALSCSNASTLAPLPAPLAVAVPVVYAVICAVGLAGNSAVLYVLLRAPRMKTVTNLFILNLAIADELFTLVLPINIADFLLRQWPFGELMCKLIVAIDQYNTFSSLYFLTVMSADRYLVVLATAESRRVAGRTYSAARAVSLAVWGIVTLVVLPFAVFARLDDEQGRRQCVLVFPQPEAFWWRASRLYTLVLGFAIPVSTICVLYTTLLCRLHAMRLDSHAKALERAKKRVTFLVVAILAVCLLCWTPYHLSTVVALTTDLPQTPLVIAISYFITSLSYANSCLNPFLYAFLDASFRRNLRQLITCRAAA
TAAR1 antagonist: antagonists of human TAAR1; Q96RJ0; CHO RD-HGA16 TAAR1, Fluo-8 calcium fluorescence, antagonist; inhibition, % at 3 µM; 360,000 compounds, 1.5% hits;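 active means inhibition above a per-plate cutoff, the mean inhibition of test compounds on that plate plus 3 SD, cut at about 49% in these data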
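Test system: CHO RD-HGA16 cells bearing hTAAR1 | Reagent: β-PEA, EC80 | Compound dosing: 3 µM, single point | Schedule: Dye loading 75 min at 37 °C, then 30 min room temperature | Signal: Calcium fluorescence with Fluo-8 | Evaluation: Percent inhibition of PEA-evoked calcium signal, max/basal emission ratio | Control set: DMSO-only wells and EC80 β-PEA-stimulated wells | Repeats: Singlicate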
OX1R antag-2: blocks the human orexin 1 receptor; O43613; CHO/OX1R cells, Fluo-8 calcium fluorescence, orexin A; inhibition, % at 5 µM; 330,000 compounds, 0.43% hits;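 active means inhibition above its plate's threshold, mean inhibition of all tested compounds on the plate plus 3 SD, cut at about 37% in these data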
OX1R Fluo8 conf: confirmation of human orexin 1 receptor antagonists; shares compounds with OX1R antag-2; CHO/OX1R cells, orexin A calcium Fluo-8 fluorescence; inhibition, % at 5 µM; 1,100 compounds, 38% hits; AID 492963; in the data active means inhibition above about 29%
CHO Ca triplic: counter-screen for OX1R antagonists: effect in parental CHO cells; shares compounds with OX1R antag-2; parental CHO-K1, ATP-induced calcium, Fluo-8 fluorescence; inhibition, % at 5.6 µM; 1,100 compounds, 9.3% hits; AID 492965;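 active means inhibition above a per-plate limit, the mean inhibition of that plate's test compounds plus 3 SD, cut at about 25% in these data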
OX1R HTRF confirm: confirmation of human orexin 1 receptor antagonists, HTRF format | shares compounds with OX1R antag-1 | OX1R-expressing cells, HTRF antagonist assay | inhibition, % at 6.6 µM | 1,800 compounds, 49% hits; in the data active means inhibition above about 55%;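 further: CHO cells expressing OX1R stimulated with orexin A at about EC80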
CHO-K1 HTRF: signal in parental CHO-K1 cells, OX1R antagonist counter-screen. HTRF counterscreen. shares compounds with OX1R antag-1. inhibition, % at 6.6 µM. 1,800 compounds, 48% hits; in the data active means inhibition above about 17%
A number is an active result; i = inactive; nt = not tested or not shown. Only some compounds are listed: those with a hit (about 4.5% of all), similar ones and a draw of the others.

SMILES	TAAR1 agonist	CHO parental Ca	OX1R antag-1	GPR7 antagonist	TAAR1 antagonist	OX1R antag-2	OX1R Fluo8 conf	CHO Ca triplic	OX1R HTRF confirm	CHO-K1 HTRF
COc1ccc(-c2cc3nc(-c4ccccc4)cc(N4CCC5(CC4)OCCO5)n3n2)cc1	i	i	50	i	i	67	31	i	68	i
CCNC(=O)C12CCC(C)(C(=O)O1)C2(C)C (stereo unspecified)	i	i	i	i	i	i	i	i	nt	nt
COc1ccc(NC(=O)c2cc3c([nH]c4ccccc43)c(C)n2)cc1	i	i	95.6	i	i	i	i	i	i	i
NC(=O)c1c(NC(=O)c2cc3ccccc3o2)sc2c1CCC2	i	i	106	i	i	i	i	i	85	i
CCCS(=O)(=O)NC(=O)C1(C)CCCN(C(=O)c2ccccc2Br)C1 (stereo unspecified)	i	nt	nt	nt	i	nt	nt	nt	nt	nt
O=C(Nc1ccc(OCCO)cc1)c1csc([C@@H]2O[C@H](CO)[C@H](O)[C@H](O)[C@H]2O)n1	i	nt	nt	nt	i	nt	nt	nt	nt	nt
CCCCn1c(N)c(N(C)C(=O)c2cc3c(s2)CCCCC3)c(=O)[nH]c1=O	i	i	i	nt	i	i	nt	nt	nt	nt
Cn1c(=O)c(C(=O)COC(=O)c2cc(-c3ccco3)nc3ccccc23)c(N)n(CC2CC2)c1=O	nt	i	69.4	i	nt	i	i	i	64.5	i
COc1ccccc1Cc1c(-c2ccc(C#N)cc2)nc2ccc(C)cn12	i	nt	nt	nt	i	nt	nt	nt	nt	nt
CC(C)(C)c1cc(C(=O)CCN2CCOCC2)cc(C(C)(C)C)c1O	i	i	i	i	i	i	i	i	nt	nt
CCC(=O)Nc1cc(NC(=O)CSc2ncc(-c3ccc(F)cc3)n2Cc2ccco2)ccc1C	i	i	83.9	i	i	49.8	36.3	i	63.1	i
COC(=O)c1cc2c([nH]c3ccccc32)c(C)n1	nt	nt	nt	i	nt	nt	nt	nt	nt	nt
O=C(Nc1cccc(Cl)c1)Nc1ccnc(-c2cccnc2)n1	i	i	67.0	i	55.4	40.6	i	i	68.5	i
CCN(CC)c1ccc2cc(-c3nc4ccccc4n3C)c(=O)oc2c1	i	i	83	17	55	95	84	i	89	i
O=C(CN(C(=O)c1csnn1)c1cccc(Cl)c1)NC1CCCCC1	i	i	i	i	i	i	nt	nt	nt	nt
Cc1ccc([C@@H]2CC=C(C(=O)O)[C@H](c3cccc(Cl)c3)N2S(=O)(=O)c2ccccc2C)cc1	i	i	86	nt	i	81	48	i	89	i
NC(=O)c1nsc(C(=O)N(Cc2ccccc2F)C(C(=O)NCC2CCCO2)c2ccc(F)cc2)c1N (stereo unspecified)	i	i	i	i	i	i	nt	nt	nt	nt
COC(=O)C1=C(C)N(Cc2ccc(Br)cc2)C(=S)NC1c1cccc(OC)c1 (stereo unspecified)	i	nt	nt	nt	i	nt	nt	nt	nt	nt
CNC1=C(N(C(C)=O)c2ccc(Br)cc2)C(=O)c2ccccc2C1=O	i	i	105	i	i	i	nt	nt	55	97
Cc1cc(C)c2nc(NC(=O)CN3C(=O)NC4(CCCC4)C3=O)sc2c1	i	i	68.5	nt	i	i	i	i	i	i
Nn1c(-c2cccs2)nc2sc3c(c2c1=O)CCCC3	i	i	111	i	i	45	i	i	81	i
COC(=O)c1c(C)[nH]c(C(=O)COC(=O)Cn2cc(C(F)(F)F)ccc2=O)c1C	i	nt	nt	nt	i	nt	nt	nt	nt	nt
O=C(Nc1cccc(S(=O)(=O)NCc2ccco2)c1)c1cc(-c2ccc(F)cc2)nc2ccccc12	i	i	65.2	i	57.1	56.4	29.2	i	i	i
Nc1ccc(-c2nc3ccc(-c4nc5ccccc5o4)cc3[nH]2)cc1	i	i	i	i	i	i	i	i	nt	nt
O=C(COC(=O)c1cc[n+]([O-])cc1)Nc1ccc(SC(F)F)cc1	i	i	i	i	i	i	nt	nt	nt	nt
SMILES	TAAR1 agonist	CHO parental Ca	OX1R antag-1	GPR7 antagonist	TAAR1 antagonist	OX1R antag-2	OX1R Fluo8 conf	CHO Ca triplic	OX1R HTRF confirm	CHO-K1 HTRF
CN(Cc1c(C(=O)N/N=C/c2ccc(O)cc2)nnn1-c1nonc1N)c1ccccc1	i	i	95.1	i	i	80.3	37.0	i	79.0	i
COC(=O)C(C(C)=O)C1=C/C(=N\S(=O)(=O)c2ccc(C)cc2)c2ccccc2C1=O (stereo unspecified)	nt	i	106.4	i	nt	96.7	50.2	i	93.7	i
CN(C)c1cccc2c(S(=O)(=O)NCC3CCN(C(=O)C(=O)c4cccs4)CC3)cccc12	i	nt	nt	nt	i	nt	nt	nt	nt	nt
Cc1ccc(OCCC(=O)OCC(=O)c2ccc3c(c2)NC(=O)CO3)cc1	i	i	i	nt	i	i	i	i	nt	nt
COc1ccc(-c2ccc(CN3C(C)C(=O)N(Cc4cn(CCC5OCCO5)nn4)CCS3(=O)=O)cc2)cc1OC (stereo unspecified)	i	nt	nt	nt	i	nt	nt	nt	nt	nt
CN(CC(=O)Nc1ccc(Cl)c(C(F)(F)F)c1)C(=O)Cc1ccsc1	i	i	50	nt	i	i	i	i	i	i
COC(=O)c1c(C)[nH]c(C(=O)COC(=O)CCNS(=O)(=O)c2cccc(C(F)(F)F)c2)c1C	i	i	i	nt	i	i	i	i	nt	nt
CC(C)(C)NC(=O)C(Cc1ccccc1)NS(=O)(=O)c1cccc2nsnc12 (stereo unspecified)	i	i	115.6	i	i	i	i	i	80.2	16.9
CN1c2ccccc2C(O)=C(C(=S)Nc2ccc(F)c(Cl)c2)S1(=O)=O	i	i	82	i	i	i	nt	nt	i	i
Cc1nc2ccc(NC(=O)c3oc4ccc(F)cc4c3C)cc2s1	nt	i	100	nt	nt	72	59	i	93	i
Cc1ccnc2ccc(-c3nc4ccccc4o3)cc12	i	i	92.0	i	i	40.8	48.1	i	93.6	i
COc1ccccc1OCCCCCc1c(C)n[nH]c1C	i	i	i	i	i	i	i	i	nt	nt
COc1ccc(N=Cc2oc3ccc4ccccc4c3c2O)cc1	i	i	58.2	i	i	i	i	i	66.9	i
C=CCN1C(=O)CSc2ccc(C(=O)NCc3ccco3)cc21	i	i	i	i	i	i	nt	nt	nt	nt
Cc1[nH]c2ccccc2c1C(=O)CSc1nc2ccccc2[nH]1	i	i	79.6	i	54.6	53.8	37.6	i	90.6	i
CC(=O)N(Cc1ccccc1)c1nccs1	i	nt	nt	nt	i	nt	nt	nt	nt	nt
CCN(CC)CCCN1CC(=O)N2[C@@H](Cc3c([nH]c4ccccc34)C2(C)C)C1=O	i	i	i	i	i	i	nt	nt	nt	nt
CN(/N=C/c1cc([N+](=O)[O-])ccc1O)c1ccccc1	i	i	73.0	i	i	49.5	47.5	i	93.1	i

Screening data as filed in PubChem BioAssay.
